Assay results published in ChEMBL document CHEMBL1123063, “Mechanism-based inactivation of N-arylhydroxamic acid N,O-acyltransferase by 7-substituted-N-hydroxy-2-acetamidofluorenes” (J Med Chem, 1985).

Tests used:
Cricetinae gen. sp. [1] = experiment: Percent protection from inactivation of AHAT was determined using L-cysteine; assay type: functional, Cricetulus griseus; set-up: concentration or dose not given beside the values
Method in brief: (§1)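 Run as in the inactivation kinetics: hamster hepatic AHAT was preincubated at 37 °C with a saturating inactivator concentration for 2–20 min (to maximal inactivation). Nucleophile was present at 10 mM (L-cysteine, L-methionine, glutathione, guanosine phosphate) or tRNA at 1 mg/mL. Remaining AAB transacetylation activity was then measured. Protection = percent remaining activity with minus without nucleophile. Mean ± SE of three experiments.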

Hamster = experiment: Activity measured as 4-aminoazobenzene (AAB) transacetylation rate with partially purified hamster hepatic enzyme; assay type: ADME; settings: cricetinae, in vitro
Method in brief: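 Hamster liver (male golden Syrian) 105000g supernatant, ammonium sulfate-fractionated (two- to three-fold), in 0.05 M sodium pyrophosphate pH 7, 1 mM DTT with KCl. 2-min 37 °C equilibration, then hydroxamic acid plus AAB added. Final: 1.0 mM donor, 0.15 mM AAB, 1.0 mg/mL protein, 2.0 min (exceptions: 0.5–0.6 mM donor, 3.5 min). TCA/EtOH stop, A497. Mean ± SE, N = 15–30.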

Cricetinae gen. sp. [2] = experiment: Percent protection from inactivation of AHAT was determined using glutathione; assay type: functional, Cricetulus griseus; set-up: concentration or dose not given beside the values; method in brief: as §1
Cricetinae gen. sp. [3] = experiment: Percent protection from inactivation of AHAT was determined using guanosine phosphate; assay type: functional, Cricetulus griseus; set-up: concentration or dose not given beside the values; method in brief: as §1
[4] = Apparent dissociation (binding) rate constant was evaluated; assay type: ADME
Method in brief: (§2)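 Partially purified hamster hepatic AHAT was preincubated at 37 °C in pyrophosphate buffer pH 7, 1 mM DTT, KCl, with five inactivator concentrations (0.005–1.0 mM final) for five preincubation periods (1–15 min). Remaining AAB transacetylation activity was then assayed. kobsd came from semilog plots of percent remaining activity vs. time. k_i and K_D came from double-reciprocal plots of kobsd vs. concentration. Three experiments, each in triplicate.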

Cricetinae gen. sp. [5] = experiment: Percent protection from inactivation of AHAT was determined using L-methionine; assay type: functional, Cricetulus griseus; set-up: concentration or dose not given beside the values; method in brief: as §1
[6] = Ratio of apparent inactivation rate constant to apparent dissociation (binding) rate constant was determined
[7] = Apparent inactivation rate constant was evaluated; method in brief: as §2
Cricetinae gen. sp. [8] = experiment: Percent protection from inactivation of AHAT was determined using t-RNA; assay type: functional, Cricetulus griseus; set-up: concentration or dose not given beside the values; method in brief: as §1
[9] = test system: N-arylhydroxamic acid N,O-acyltransferase (Mesocricetus auratus); experiment: Percent protection from inactivation of AHAT was determined using t-RNA
[10] = test system: N-arylhydroxamic acid N,O-acyltransferase (Mesocricetus auratus); experiment: Percent protection from inactivation of AHAT was determined using guanosine phosphate
[11] = test system: N-arylhydroxamic acid N,O-acyltransferase (Mesocricetus auratus); experiment: Percent protection from inactivation of AHAT was determined using L-cysteine
[12] = test system: N-arylhydroxamic acid N,O-acyltransferase (Mesocricetus auratus); experiment: Percent protection from inactivation of AHAT was determined using L-methionine
[13] = test system: N-arylhydroxamic acid N,O-acyltransferase (Mesocricetus auratus); experiment: Percent protection from inactivation of AHAT was determined using glutathione

Compound | Protection (Cricetinae gen. sp. [1]) [%] | Rate (Hamster) [nmol/mg/min] | Protection (Cricetinae gen. sp. [2]) [%] | Protection (Cricetinae gen. sp. [3]) [%] | Kd [4] [µM] | Protection (Cricetinae gen. sp. [5]) [%] | kinact/KI [6] [M⁻¹ s⁻¹] | kinact [7] [min⁻¹] | Protection (Cricetinae gen. sp. [8]) [%] | Protection [9] [%] | Protection [10] [%] | Protection [11] [%] | Protection [12] [%] | Protection [13] [%]
CC(=O)N(O)c1ccc2c(c1)Cc1cc(Br)ccc1-2 | 31.1 | 20.5 | 34.7 | 26.9 | 5.9 | 6.6 | 620 | 0.22 | 0 | – | – | – | – | –
COc1ccc2c(c1)Cc1cc(N(O)C(C)=O)ccc1-2 | 47.6 | 10.9 | 46.1 | 54.9 | 35.1 | 28.3 | 1770 | 3.73 | 32.2 | – | – | – | – | –
CCCCOc1ccc2c(c1)Cc1cc(N(O)C(C)=O)ccc1-2 | 9.3 | 4.6 | 6 | 18.9 | 5.7 | 8.1 | 1690 | 0.58 | 18 | – | – | – | – | –
CCOc1ccc2c(c1)Cc1cc(N(O)C(C)=O)ccc1-2 | – | 9.6 | – | – | 3.8 | – | 2940 | 0.67 | – | 19.2 | 21.3 | 34.2 | 43.3 | 39.4
CC(=O)N(O)c1ccc2c(c1)Cc1cc(Cl)ccc1-2 | – | 20.1 | – | – | 48.8 | – | 258 | 0.76 | – | – | – | – | – | –
CC(=O)N(O)c1ccc2c(c1)Cc1cc(C#N)ccc1-2 | 35.9 | 16.5 | 30.5 | 5.9 | 40 | 8 | 37.5 | 0.09 | 2.9 | – | – | – | – | –
CC(=O)N(O)c1ccc2c(c1)Cc1ccccc1-2 | 39.1 | 20.9 | 15.7 | 34.9 | 88.8 | 23.1 | 360 | 1.95 | 1.9 | – | – | – | – | –
CC(=O)N(O)c1ccc2c(c1)Cc1cc(I)ccc1-2 | – | 5.3 | – | – | 0.4 | – | 2900 | 0.07 | – | – | – | – | – | –
CC(=O)c1ccc2c(c1)Cc1cc(N(O)C(C)=O)ccc1-2 | 32.4 | 13.7 | 26.3 | 1.4 | 0.4 | 0.3 | 10400 | 0.25 | 8.3 | – | – | – | – | –
CC(=O)N(O)c1ccc2c(c1)Cc1cc(F)ccc1-2 | 54.5 | 26.8 | 55.2 | 58.4 | 129 | 38.2 | 334 | 2.59 | 17.6 | – | – | – | – | –
